# Tests used:
# [1] = Antioxidant activity assessed as inhibition of AAPH-induced peroxyl radical formation at 0.3 to 2 uM preincubated for 15 mins followed by AAPH addition measured every 1 min for 120 mins by ORAC-FL assay relative to trolox; type: functional
# In short: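 Fluorescein (70 nM final) and compound (0.3–2 µM, in methanol) were mixed in 75 mM sodium phosphate pH 7.4 and pre-incubated 15 min at 37 °C. AAPH (18 mM final) was then added. Fluorescence (ex 485, em 528 nm) was read every minute for 120 min. Net AUC was taken after subtracting a methanol blank and expressed relative to trolox. Triplicates, at least three independent assays.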
# [2] = test system: Radical scavenging activity; assay: Antioxidant activity assessed as DPPH radical scavenging activity at 1 mM after 5 mins by ESR spectrometric analysis; type: functional
# In short: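 Reaction mixtures held DPPH and test compound, each at 1.0 mM, both made up in acetonitrile. A control lacked compound. ESR signal was recorded 5 min after mixing at 9.81 GHz with 20 mW microwave power, 0.95 G modulation amplitude and 59 db receiver gain. Values are given as % DPPH scavenging.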
# [3] = Antioxidant activity assessed as superoxide radical scavenging activity at 30 uM by cyclic voltammetric analysis; type: functional
# In short: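 Cyclic voltammetry was run at room temperature with a three-electrode cell in DMSO, with compound at 30 µM final. Scavenging (%) was calculated as [(Ipc blank − Ipc aox)/Ipc blank] × 100 from the cathodic peak current without and with compound. Three replicates; significance was set at p < 0.05.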
# [4] = Antioxidant activity assessed as hydroxyl radical scavenging activity at 4 mM after 5 mins by ESR spectrometric analysis; type: functional
# In short: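 Hydroxyl radicals came from a non-catalytic Fenton-type system: DMF, NaOH (3 mM), DMPO spin trap (30 mM final) and 30% H2O2, with compound at 4 mM final. The DMPO-OH adduct was read by X-band ESR (9.7 GHz) at room temperature 5 min after mixing. A control without antioxidant was included. Values are given as % scavenging.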
# [5] = test system: Radical scavenging activity; assay: Antioxidant activity assessed as DPPH radical scavenging activity measured at 5 mins by ESR spectrometric analysis
# [6] = Antioxidant activity assessed as inhibition of AAPH-induced peroxyl radical formation by ORAC-FL assay relative to trolox; type: functional
# In short: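 Peroxyl scavenging in 75 mM sodium phosphate buffer pH 7.4 with fluorescein (70 nM final), using test compounds in methanol from 0.3 to 2 units. The mix was pre-incubated 15 min at 37 °C, then AAPH (18 mM final) was added. Fluorescence (ex 485, em 528 nm) was read every 1 min for 120 min. Net AUC was taken against a methanol blank and expressed relative to trolox standards. Triplicates, ≥3 independent runs.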
Structure (SMILES),fold change (FC) [1],Activity [2] [%],Activity [3] [%],Activity [4] [%],Activity [5] [%],fold change (FC) [6]
Cc1cccc2cc(-c3ccc(O)c(O)c3)c(=O)oc12,5.7,66.7,77.3,100,–,–
Cc1ccc2oc(=O)c(-c3ccc(O)c(O)c3)cc2c1,5.3,28.3,28.9,6.05,–,–
Cc1ccc2oc(=O)c(-c3ccc(O)cc3)cc2c1,6.1,27.7,17.4,100,–,–
O=c1oc2c(O)cccc2cc1-c1ccc(O)cc1,13.5,65.9,71.5,100,–,–
Cc1ccc2oc(=O)c(-c3cccc(O)c3)cc2c1,6.7,3.4,17.5,5.2,–,–
Cc1cccc2cc(-c3cc(O)c(O)c(O)c3)c(=O)oc12,5.3,100,76.5,100,–,–
Cc1cccc2cc(-c3cc(O)cc(O)c3)c(=O)oc12,5.5,11.2,22.6,75,–,–
Cc1ccc2oc(=O)c(-c3ccccc3O)cc2c1,8.4,10.6,25,100,–,–
O=c1c(O)c(-c2ccc(O)c(O)c2)oc2cc(O)cc(O)c12,–,–,–,–,20,7.28
Oc1cc(O)c2c(c1)OC(c1ccc(O)c(O)c1)C(O)C2 (stereo not given),–,–,–,–,44.5,6.76
Cc1ccc(-c2cc3cccc(O)c3oc2=O)cc1,6.3,28.6,17.4,16,–,–

# — ChEMBL document CHEMBL2396589, “Remarkable antioxidant properties of a series of hydroxy-3-arylcoumarins” (Bioorg Med Chem, 2013)
